Test results from publication PMC6664420 (Drug Design, Development and Therapy, 2019).

Key:
[1] = Pharmacokinetics after a single oral dose in healthy volunteers; format: in vivo, human
How it was run: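 Healthy men aged 20–50 y received a double-blind single oral dose of test compound mesylate (40–1280 mg) fasted; at 640 mg, dosing was repeated fed in period 2. Plasma was sampled from predose to 48 h, and urine was collected over 0–6, 6–12, 12–24 and 24–48 h. Analysis was UPLC-MS/MS, positive mode. Non-compartmental: linear-up/log-down AUC0-t. Dose proportionality used 95% CI of log-log slope. Food effect used a mixed-model GMR with 90% CI.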

[2] = Safety and tolerability after a single oral dose in healthy volunteers; format: in vivo, human
How it was run: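 Single-dose, double-blind, placebo-controlled (8:2 active:placebo) escalation in healthy men; tolerability through 48 h post-dose decided escalation. Monitoring covered AEs, physical exam, vital signs, 12-lead ECG, clinical laboratory tests, protein electrophoresis, and continuous pulse oximetry for 4 h post-dose. QTcmax and ΔQTcmax per dose group were compared with placebo by ANOVA and Dunnett's test, P<0.05.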

[3] = mice model; no method or reference given; cited from earlier work
[4] = no method or reference given; cited from earlier work
[5] = rats; ref Investigator's brochure, unpublished data; cited from earlier work
hERG current = details: preclinical study; ref Investigator's brochure, unpublished data; cited from earlier work
Gram-negative pathogens = details: ref Investigator's brochure, unpublished data; cited from earlier work
Streptococcus pneumonia = details: ref Investigator's brochure, unpublished data; cited from earlier work
[6] = cited from earlier work
[7] = all groups, total includes 1 placebo case per Table 2

Compound: CC(C)(C)[C@H](NC(=O)[C@H](CC1CCCC1)CN(O)C=O)C(=O)N1CCC(NCc2cc(F)c(F)cc2F)CC1 [IDP-73152]
- effect of food on terminal half-life ([1]; 640 mg, fed vs fasted, P=0.779): not affected by food intake
- GMR (with 90% CI) of AUC0-t, fed vs fasted ([1]; 640 mg, high-fat meal): 0.862 (0.811–0.917)
- GMR (with 90% CI) of Cmax, fed vs fasted ([1]; 640 mg, high-fat meal): 0.638 (0.563–0.723)
- decrease of Cmax by food ([1]; 640 mg, high-fat meal, fed vs fasted): 36.2%
- decrease of Cmax by food ([1]; 640 mg, high-fat meal, fed vs fasted, listed as IDP-73152 mesylate): 36%
- dose proportionality of AUC0-t ([1]; all dose ranges (40–1280 mg)): more than dose-proportional
- dose proportionality of AUC0-t ([1]; range of 40–320 mg): dose-proportional
- plasma level relative to MIC ([1]; single dose of 1280 mg, 12 hrs post-dose): above MIC level
- Incidence of drug-related AE: Diarrhoea ([2]; 160 mg, N=8): 1
- Incidence of drug-related AE: Nausea ([2]; 160 mg, N=8): 1
- Incidence of drug-related AE: Abdominal pain ([2]; 320 mg, N=8): 1
- Incidence of drug-related AE: Epigastric discomfort ([2]; 320 mg, N=8): 1
- Incidence of drug-related AE: Abdominal discomfort ([2]; 640 mg, fasted state, N=8): 1
- Incidence of drug-related AE: Headache ([2]; 1280 mg, N=8): 1
- Incidence of drug-related AE: Nausea ([2]; 1280 mg, N=8): 4
- severity of AEs ([2]; all dose groups): mild severity and not serious
- drug-related headache, total [2, 7]: 2 cases
- drug-related nausea, total [2, 7]: 6 cases
- tolerability ([2]; single oral dose of up to 1280 mg): well tolerated
- mean tmax [3]: 30 min
- terminal half-life [3]: 63 min
- volume of distribution [3]: 1.71 L/kg
- bound to plasma protein [4]: 95.4%
- distribution coefficient of the liver [5]: approximately 6.0
- distribution coefficient of the lung [5]: ~3.5
- inhibition of the hERG current (hERG current): concentration-dependent inhibition
- MIC against Gram-negative pathogens (Gram-negative pathogens): unfavorable MIC value
- PK/PD dependence of the antibiotic effect (Streptococcus pneumonia): AUC-dependent
- in vitro antimicrobial activity, minimal inhibitory concentration (MIC) [6]: comparable to that of linezolid and vancomycin
